High-throughput results from PubChem.
Mdm2-MdmX inh = inhibitors of human Mdm2-MdmX association, primary screen, cell-based, luminescence, split luciferase, SaOS-2, uHTS; hit rate 3% among 330,000; Protein Mdm4 (Homo sapiens) + E3 ubiquitin-protein ligase Mdm2 (Homo sapiens), …; SaOS-2 split-luciferase Mdm2/MdmX complementation; AID 485346, 2010; inhibition, % at 8 µM;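 active = inhibition of at least 50% at 8 µM in the primary screen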
Target sequence (O15151 whole entry, looked up): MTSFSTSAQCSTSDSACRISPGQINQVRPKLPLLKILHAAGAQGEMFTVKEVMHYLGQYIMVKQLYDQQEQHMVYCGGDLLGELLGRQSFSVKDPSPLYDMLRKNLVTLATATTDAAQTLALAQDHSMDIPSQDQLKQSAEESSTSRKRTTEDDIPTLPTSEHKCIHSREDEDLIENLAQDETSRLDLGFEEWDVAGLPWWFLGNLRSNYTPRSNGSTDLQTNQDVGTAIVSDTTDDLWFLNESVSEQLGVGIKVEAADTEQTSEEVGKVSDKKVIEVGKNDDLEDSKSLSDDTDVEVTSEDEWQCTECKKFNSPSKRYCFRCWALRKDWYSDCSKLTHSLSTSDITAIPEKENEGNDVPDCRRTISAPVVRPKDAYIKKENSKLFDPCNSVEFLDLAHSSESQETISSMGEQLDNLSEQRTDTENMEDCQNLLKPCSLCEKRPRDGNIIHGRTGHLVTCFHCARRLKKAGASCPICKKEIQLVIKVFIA
Target sequence (Q00987 whole entry, looked up): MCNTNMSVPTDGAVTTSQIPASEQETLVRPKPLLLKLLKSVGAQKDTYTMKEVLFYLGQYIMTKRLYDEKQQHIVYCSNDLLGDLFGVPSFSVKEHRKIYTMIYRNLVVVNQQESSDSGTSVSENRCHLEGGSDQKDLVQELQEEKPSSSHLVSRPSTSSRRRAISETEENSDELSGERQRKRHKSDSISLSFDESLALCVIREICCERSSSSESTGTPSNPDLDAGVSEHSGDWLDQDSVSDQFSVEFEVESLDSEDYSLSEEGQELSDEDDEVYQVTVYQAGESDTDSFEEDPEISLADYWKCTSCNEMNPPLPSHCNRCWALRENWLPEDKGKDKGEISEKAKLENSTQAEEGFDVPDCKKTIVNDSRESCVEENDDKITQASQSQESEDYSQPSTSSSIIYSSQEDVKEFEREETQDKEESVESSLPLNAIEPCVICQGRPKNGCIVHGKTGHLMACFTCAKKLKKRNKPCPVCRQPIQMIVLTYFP
aSyn UTR inh = MLPCN primary screen, SNCA 5' untranslated region; alpha-synuclein 5'UTR reporter, inhibitor activity; inhibition, % (tested at 7.5 µM); hit rate 0.82% among 300,000; AID 1813, 2009; in the data active = inhibition above about 60%;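 note: H4 neuroglioblastoma cells stably carrying SNCA 5'UTR luciferase fusion; 0% = DMSO wells and 100% = positive control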
IMP-1 inh = IMP-1 metallo-beta-lactamase inhibitors, primary screen, biochemical, epi-absorbance readout, Pseudomonas aeruginosa enzyme; hit rate 0.45% among 290,000; inhibition, % at 5.6 µM; AID 1556, 2009; purified IMP-1, nitrocefin hydrolysis, epi-absorbance fluorescence; metallo-beta-lactamase IMP-1 (Pseudomonas aeruginosa);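 active = inhibition above the mean plus 3 SD of all compounds in the same screening run, cut at about 4.5% in these data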;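 note: 0% = IMP-1 with DMSO and 100% = DMSO wells lacking enzyme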
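System: purified recombinant IMP-1 beta-lactamase. Medium: Zinc- and detergent-supplemented HEPES buffer, pH 7.1. Compound: one 5.6 µM dose […]. Schedule: 15 min preincubation plus 25 min reaction at 25 °C. Technique: Epi-absorbance fluorescence, 480 nm excitation, 530 nm emission.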
VIM-2 inhibitor = VIM-2 metallo-beta-lactamase inhibitors, primary screen, biochemical, epi-absorbance readout, Pseudomonas aeruginosa enzyme | inhibition, % at 5.6 µM | hit rate 0.89% among 290,000 | purified VIM-2, nitrocefin hydrolysis, epi-absorbance fluorescence | AID 1527, 2009;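 active = inhibition above the mean of all tested compounds plus 3 SD, cutoff set per screening run, cut at about 7.5% in these data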;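 note: red hydrolysis product quenches plate fluorescence so inhibitors raise well fluorescence; 0% = enzyme with DMSO and 100% = DMSO without enzyme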
697 NFkB inh = inhibitors of PMA/ionomycin-induced NF-kB reporter, 697 cells, primary screen, B-cell NF-kB inhibitor project, cell-based, luminescence, uHTS; AID 435022, 2010; 697 B-cell NF-kB luciferase reporter, 16 h; hit rate 0.33% among 330,000; inhibition, % at 4 µM; in the data active = inhibition above about 35%
Jurkat NFkB inh = inhibitors of induced NF-kB luciferase reporter, primary screen, TCR NF-kB activation inhibitor project, cell-based, luminescence, uHTS. Jurkat, PMA/ionomycin-induced NF-kB luciferase reporter. inhibition, % at 4 µM. hit rate 0.53% among 330,000; in the data active = inhibition above about 50%
Mdm2-MdmX conf = Mdm2-MdmX complex disruptors, retested hits, confirmation, luminescence, single concentration. Mdm2-MdmX binding, luminescent assay. hit rate 55% among 10,000. inhibition, % at 8 µM. shares compounds with Mdm2-MdmX inh; in the data active = inhibition above about 40%
FLuc counter = full-length luciferase signal inhibition, confirmation, counter-screen for Mdm2/MdmX interaction inhibitor project, cell-based, single concentration, SaOS-2. inhibition, % at 8 µM. SaOS-2 full-length luciferase counterscreen, luminescence. shares compounds with Mdm2-MdmX inh. hit rate 77% among 6,200;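 active = mean inhibition at 8 µM reaching about 37%, which flags the compound as non-specific, limit read from the data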;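 note: p53-null SaOS-2 cells with luciferase driven by a doxycycline-inducible promoter; compound on cells about two nights before reading with doxycycline added after day one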
An asterisk follows results filed as active; . = not tested or not shown. Shown are actives, neighbours in structure and some others; about 4.7% of the full set was active somewhere.

SMILES	Mdm2-MdmX inh	aSyn UTR inh	IMP-1 inh	VIM-2 inhibitor	697 NFkB inh	Jurkat NFkB inh	Mdm2-MdmX conf	FLuc counter
C=CCn1c(CNc2ccc(C)cc2)nnc1SCC(=O)N/N=C/c1ccc(O)cc1O	57.1*	18.9	-3.1	-4.7	-19.6	8.3	56.4*	35.6
Cc1ccccc1Cn1cc(NC(=O)c2cc(-c3cccs3)on2)cn1	58.4*	0.9	-3.8	-1.8	-1.0	-10.0	12.8	.
Fc1c(F)c(F)c(/C=N/NC(=S)Nc2cccnc2)c(F)c1F	51.4*	16.6	-1.8	0.1	-5.6	1.2	33.9	74.0*
CCC(C)NC(=O)COc1ccccc1[N+](=O)[O-] (configuration not stated)	13.0	8.1	-4.1	-3.5	6.1	11.2	.	.
O=c1c2ccccc2nc(-c2ccc(Cl)c(Cl)c2)n1O	81.9*	-3.6	-0.7	-2.4	-4.6	4.0	64.2*	26.8
COC(=O)c1ccc(N(CC(=O)NC2CCCCC2)C(=O)CNC(=O)c2ccco2)cc1	-1.7	-11.6	-2.6	-5.9	11.7	-25.2	.	.
N#Cc1ccc(C#Cc2ccc3oc4ccccc4c(=O)c3c2)cc1	67.4*	.	.	.	2.5	10.9	8.8	.
Brc1cc2c(cc1Br)OCCOCCOCCOCCO2	-7.4	-12.8	-2.3	0.2	10.4	9.3	.	.
COc1ccc(CC(=O)Nc2cccc(-c3nnc(-c4ccco4)o3)c2)cc1	25.8	35.9	-2.6	-3.9	-59.4	-23.6	.	.
COc1ccc(C2c3c(ncn(CCCO)c3=N)Oc3ccc4ccccc4c32)cc1 (configuration not stated)	80.7*	5.7	-3.6	-2.6	16.9	28.3	70.0*	56.5*
Cc1cc2c(cc1C)-c1c(ssc1=Nc1ccc(S(N)(=O)=O)cc1)C(C)(C)N2	62.4*	-0.1	-2.8	-3.5	-8.0	-6.8	40.1*	44.0*
NC(=O)c1ccc(NC(=O)COC(=O)c2ccc(Br)o2)cc1	-7.3	.	.	.	7.9	7.8	.	.
COc1ccc(-c2csc(NC(=S)NC(=O)c3ccc(S(=O)(=O)N(C)C)cc3)n2)cc1OC	70.4*	32.9	-5.2	-1.7	15.4	1.4	22.7	.
Cc1ccc(C(C)NC(=O)c2cc3cc(Br)ccc3oc2=N)cc1 (configuration not stated)	51.2*	-12.0	-0.2	0.1	-23.5	-4.1	35.1	.
CC(=O)N(c1ccccc1)C1CCCC1	9.3	11.6	-3.6	-1.8	0.8	9.6	.	.
COC(=O)c1cc(CNC(=O)Cc2ccsc2)ccc1OC	-5.1	8.0	-3.0	-1.8	9.5	15.6	.	.
CC(C)Nc1ncnc2ccc(Br)cc12	67.1*	4.8	-3.8	-4.2	-86.1	26.3	68.0*	24.8
N=c1c2c(-c3ccccc3)c(-c3ccccc3)n(Cc3ccco3)c2ncn1Cc1ccccc1	100.4*	17.1	-2.8	0.8	-1.0	24.8	62.0*	23.0
Cc1ccccc1Cn1c(=O)n(-c2ccccc2)c(=O)c2ccc(C(=O)NCc3ccco3)cc21	67.5*	28.1	0.1	-1.9	13.6	-5.3	22.3	.
CC(=Nc1cccc(O)c1)c1sc2ccccc2c1O	-129.0	-235.5	1.0	4.1	-185.3	-120.6	.	.
COc1ccccc1CN(C)C(=O)CSc1nnc(C2CC2)n1C1CC1	-18.4	.	.	.	-2.7	6.2	.	.
O=C(Nc1nc2ccccc2[nH]1)C1CCCO1 (configuration not stated)	8.2	-79.1	-4.1	-1.9	-35.8	-22.4	.	.
CCSc1nnc(SCC(=O)Nc2cc(C)on2)s1	22.4	.	.	.	9.9	-10.3	.	.
O=c1cc(CN2CCN(c3ccccc3F)CC2)c2cc(O)c(-c3ccccc3)cc2o1	2.9	-33.4	-1.7	-3.6	-6.1	16.6	.	.
Cc1ccc2nc(NNC(=O)c3ccc(S(=O)(=O)N4CCc5ccccc5C4)cc3)sc2c1	74.2*	96.0*	1.0	-2.6	-39.6	0.3	87.5*	63.4*
SMILES	Mdm2-MdmX inh	aSyn UTR inh	IMP-1 inh	VIM-2 inhibitor	697 NFkB inh	Jurkat NFkB inh	Mdm2-MdmX conf	FLuc counter
CCCc1nc2oc3c(NCC4CCCO4)ncnc3c2c2c1COC(C)(C)C2 (configuration not stated)	12.7	33.3	-1.7	-1.3	11.1	-0.1	.	.
CCc1cc(=O)oc2cc(OCc3ccc(C(=O)O)o3)ccc12	23.0	-4.2	-1.2	-0.6	-22.2	1.5	.	.
CSc1ccc(C(=O)C2CCCN(C(=O)c3nonc3C)C2)cc1 (configuration not stated)	-19.3	4.5	2.3	3.9	-49.7	-32.6	.	.
NC(=O)c1ccccc1Nc1nc2nc3ccccc3c(=O)n2cc1Br	73.7*	-82.7	1.0	4.8	13.7	4.5	-4.8	.
Cc1nnc(N2CCCC(C(=O)Nc3cc(F)ccc3F)C2)c2nn(-c3ccccc3)c(C)c12 (configuration not stated)	96.0*	17.9	-1.5	-3.0	-18.8	31.9	49.9*	73.1*
CCOC(=O)c1c(NC(=O)c2ccc(C)cc2)sc2c1CC(C)(C)NC2(C)C	92.7*	-16.9	-3.5	-0.8	-5.0	16.5	47.0*	95.9*
COc1ccc(/C=C2\SC(=S)N(CCCC(=O)N3CCCCC3CCO)C2=O)cc1 (configuration not stated)	63.5*	67.9*	1.1	-0.3	3.3	3.5	21.6	.
CC(=O)O[C@@H]1[C@@H](O)[C@@H](O)[C@H](Oc2c(-c3ccc(O)cc3)oc3c(CC=C(C)C)c(O)cc(O)c3c2=O)O[C@H]1C	36.3	26.0	.	.	10.8	-12.4	.	.
Cc1ccccc1NC(=O)CSc1ccc(-c2ccccn2)nn1	0.8	-24.0	-5.5	-2.5	-10.5	-4.3	.	.
CC(C)N(C(=O)[C@H]1C[C@H](CC(=O)NCCCn2ccnc2)C(=O)N2CCc3c([nH]c4cc(CCC(=O)N(C)C)ccc34)[C@]12C)C(C)C	14.4	.	.	.	17.1	.	.	.
CCN1C(=O)c2cccc3c(Cl)ccc1c23	50.4*	15.8	-2.5	1.9	9.7	0.9	-5.2	.
